Source: the EternaBench riboswitch data

Test system: MS2 coat protein
Assay: apparent Kd, MS2 coat protein; higher = weaker binding; RNA-MaP array; FMN 200 µM where present
Procedure, shortened: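 Stalled E. coli RNA polymerase transcribed the designs on Illumina sequencing-chip clusters. SNAP-549-labelled MS2 coat protein was titrated from 0.7 or 1.5 nM, doubling to 3 µM, without and then with constant ligand, in 100 mM Tris-HCl pH 7.5, 80 mM KCl, 4 mM MgCl2, BSA, DTT, yeast tRNA and Tween-20. Per-cluster binding curves were fitted to green signal normalised to red-channel RNA signal and control-cluster median Fmax. The apparent Kd is the median of the filtered fits.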

[1] = designed as: OFF switch for flavin mononucleotide, no ligand
[2] = ligand present: flavin mononucleotide, designed as: OFF switch for flavin mononucleotide
[3] = designed as: ON switch for flavin mononucleotide, no ligand
[4] = ligand present: flavin mononucleotide, designed as: ON switch for flavin mononucleotide

Row | Sequence | apparent Kd [1] [nM] | apparent Kd [2] [nM] | apparent Kd [3] [nM] | apparent Kd [4] [nM]
1 | UGAUGUCGCGAGGAUAUCCAAGAGGACUUUCUGGGAGAAGGUGCGACAUGAGGAUCACCCAUGUCAUAAGGAGU | 109 | 287 |  | 
2 | UGAUUCGAGGCUAAGCCUCCAUCACAGGAUAUGCACGAGACAUGAGGAUCACCCAUGUGGCGAAGGCAGAAGGGUGAUACGUCU |  |  | 197 | 24.6
3 | UGAUUGCGUGUUAGGAUAUGGUUUGGUGUUUCGGGCUAGAAGGGACAUGAGGAUCACCCAUGUAACUGGCGGGU | 54.9 | 67.7 |  | 
4 | UGCAUGUAAGGAUAUGCAUCCGCCAACGAACCGGCGGCACAGCAGAAGGUACAUGAGGAUCACCCAUGUGUCCC | 34.8 | 195 |  | 
5 | UGCAUGUAAGGAUAUGCAUCCGCCGGCGAACCGGCGCCACAGCAGAAGGUACAUGAGGAUCACCCAUGUGUCCC | 18.8 | 51.6 |  | 
6 | UGCCGAUGAGGAUAUACAUUGAAUUUGAUUCAUGUAAAACUACAUGAGGAUCACCCAUGUAGAAGGCAUUGGCU | 16.9 | 30.4 |  | 
7 | UGCGAGCAGAUCGUCCGCUCACAUGAGGAUCACCCAUGUAGGAGAAGGCGCCAUGAAGGCAGCGGCGAGGAUAUCCUCGUGGGC | 78 | 77.6 |  | 
8 | UGCGUCUAGACAGGAUAUCAAGGACGCCUACAUGAGGAUCACCCAUGUCGGCGGAGCAGCUCCGUUGAGAAGGGUCAUCGCAAC |  |  | 66.5 | 24.2
9 | UGCUGUGUCAGAGGAUAUACAUCAAUAAUCCAUUGCAAAUAGCGAUGGACAUGAGGAUCACCCAUGUAGAAGGCUGUCACAGCA | 111 | 384 |  | 
10 | UGGAAACAUGAGGAUCACCCAUGUAAAAGGUGGUCAGGAUAUGCGAAAAGAAAAAGAAAAGUAGAAGGGACAAGAA |  |  | 459 | 1200
11 | UGGAUGUAGGAGAAGGAGGACUUCAUGAGGAUCACCCAUGUGUUAGUACUUAGGAUAUUUGACAACAUGAGGAUCACCCAUGUC |  |  | 138 | 113
12 | UGGCCGAAGUUAGGAUAUUGGUUAGGGACGGACUAAGAAGGAGCACAUACAUGAGGAUCACCCAUGUUAGAAGAAGAUCCUCCA | 29.3 | 26.7 |  | 
13 | UGGCGGAGCAGAGGAUAUUACAUGAGGAUCACCCAUGUAUGAACCAAUAGCUGGAAACAGCAAUGUAAGAAGGCUGCUCCGACA | 12.1 | 176 |  | 
14 | UGGCUGAGUCGAGGAUAUGAUCUUCAUAUAUAUACAUGAGGAUCACCCAUGUAUAAUUACAUGGAUCAGAAGGCGACUCAGCCU |  |  | 29.4 | 9.47
15 | UGGGAUGGCUAGAAGGCUCCGUAUACUAAAGGGAGAGGAUAUGGCACAUGAGGAUCACCCAUGUGUACCUGUAGGUGAUCCACA | 276 | 70 |  | 
16 | UGGGUAAAUGUAGGAUAUUUAUAUUAAUAGUAUGGAGAAGGACAUGAGGAUCACCCAUGUACAGGGAAUUACCCAUUUCCUCUC | 1010 | 1100 |  | 
17 | UGGGUCACAGGAUAUACAUGAGGAUCACCCAUGUCGUAUUUCGUGGCGGAGAGCUCGAGUAGAAGGGUGCAUCC | 119 | 87.4 |  | 
18 | UGGGUGGUAUGAGGAUAUGCGCGCGAAACGCGCGCAGAAGGCAUGUCAAUAGACAUGAGGAUCACCCAUGUACUAUCCAUCCAA |  |  | 91.3 | 9.19
19 | UGGGUUUGUAGUUACAUCCCUACACAGGAUAUGGGUAGUUACAUGAGGAUCACCCAUGUUCGAACUCAGAAGGGUGGAUCGUUG |  |  | 85.3 | 11.3
20 | UGGUAACAUGAGGAUCACCCAUGUCAGGAUAUCAGUAAGAAGAGAUUAGAGUAGAAUAUGAGAAGGGACUAUAG | 36.7 | 30.4 |  | 
21 | UGGUACAUCGGAGGAUAUCAUGUAUAGACAUGAGGAUCACCCAUGUCGUACGAGAGUACGGAGAUUGAGAAGGCCGAUGUACCU |  |  | 21 | 16.6
22 | UGGUACAUCGGAGGAUAUCAUGUGAUAACAUGAGGAUCACCCAUGUCGAUGGAGACAUCGGAGAUUGAGAAGGCCGAUGUACCU |  |  | 801 | 84.2
23 | UGGUACAUGAGGAUCACCCAUGUAAGAGCCCUCAUGCGAUGUAGAAGGUUAAUGCGUGUAGUGCUAAAGGAUAUACAUGAGUUU | 82.3 | 71.2 |  | 
